Test results taken from ChEMBL document CHEMBL1157861, “Phosphaisocoumarins as a new class of potent inhibitors for pancreatic cholesterol esterase” (Eur J Med Chem, 2010).
Activity calls are given as the source filed them. No cut-off for these calls is given here.

Species on record: Sus scrofa
Test: Reversible inhibition of pig pancreatic cholesterol after 6 hrs absence of p-nitrophenylbutyrate
Method in brief: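 CEase and excess inhibitor are incubated without substrate in sodium phosphate buffer, pH 7.04, with 5% acetonitrile by volume, at 25 °C for up to 6 h. Samples are checked periodically by TLC.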

SMILES	Activity
CCOP1(=O)OC(c2ccccc2)=C(C#Cc2ccccc2)c2ccccc21 (centres undefined)	inactive
CCOP1(=O)OC(c2ccc(CC)cc2)=C(I)c2ccc(Cl)cc21 (centres undefined)	inactive
O=P1(O)OC(c2ccccc2)=C(Cl)c2ccccc21	inactive

Test system: not listed separately
Test: Inhibition of pig pancreatic cholesterol esterase assessed as p-nitrophenylbutyrate hydrolysis at 100 uM after 1 min
Parameters: species or system Sus scrofa
Method in brief: (§1)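 Porcine pancreatic CEase (0.0125 mU) is pre-incubated for 1 min with varied inhibitor concentrations in 0.1 M sodium phosphate, pH 7.04, with 0.1 M NaCl. PNPB (0.1 mM) is then added and hydrolysis is followed by A405 for 1 min. Compounds are also checked at one fixed top concentration. Each concentration is run in triplicate and averaged.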

SMILES	IC50
CCCCC1=C(Cl)c2ccc(Cl)cc2P(=O)(OCC)O1 (centres undefined)	Not Active
CCCCC1=C(Br)c2ccc(Cl)cc2P(=O)(OCC)O1 (centres undefined)	Not Active
CCOP1(=O)OC(C2CC2)=C(Br)c2ccc(Cl)cc21 (centres undefined)	Not Active
CCCCC1=Cc2ccccc2P(=O)(OCC)O1 (centres undefined)	Not Active
CCCCC1=C(I)c2ccccc2P(=O)(OCC)O1 (centres undefined)	Not Active
CCCCC1=C(Br)c2ccccc2P(=O)(OCC)O1 (centres undefined)	Not Active
CCOP1(=O)OC(C2CC2)=C(I)c2ccc(Cl)cc21 (centres undefined)	Not Active
CCOP1(=O)OC(C2CC2)=Cc2ccc(Cl)cc21 (centres undefined)	Not Active
CCOP1(=O)OC(C2CC2)=C(Br)c2ccc(OC)cc21 (centres undefined)	Not Active
CCCCC1=C(Cl)c2ccccc2P(=O)(OCC)O1 (centres undefined)	Not Active

Biological target: not listed separately
Test: Competitive inhibition of pig pancreatic cholesterol esterase assessed as p-nitrophenylbutyrate hydrolysis after 1 min by Lineweaver-Burke plot analysis
Parameters: species or system Sus scrofa
Method in brief: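 For kinetics, CEase (0.0125 mU) is pre-incubated 1 min with inhibitor in sodium phosphate buffer. PNPB is then added at 0.07–0.3 mM and the A405 change is followed for 1 min at each substrate level. Mechanism is assigned from the rate data across substrate and inhibitor concentrations.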

SMILES	Ki [µM]
CCOP1(=O)OC(c2ccccc2)=C(C#Cc2ccccc2)c2ccccc21 (centres undefined)	1.9
CCOP1(=O)OC(c2ccc(CC)cc2)=C(I)c2ccc(Cl)cc21 (centres undefined)	4.2
O=P1(O)OC(c2ccccc2)=C(Cl)c2ccccc21	1.4

Biological target: not listed separately
Test: Inhibition of pig pancreatic cholesterol esterase assessed as p-nitrophenylbutyrate hydrolysis after 1 min
Parameters: species or system Sus scrofa
Method in brief: as §1

SMILES	IC50 [µM]
CCOP1(=O)OC(c2ccc([N+](=O)[O-])cc2)=Cc2ccc(Cl)cc21 (centres undefined)	> 100
CCOP1(=O)OC(c2ccccc2)=C(C#Cc2ccccc2)c2ccccc21 (centres undefined)	2.3
CCc1ccc(C2=Cc3ccc(Cl)cc3P(=O)(O)O2)cc1	58.4
O=P1(O)OC(c2ccccc2)=C(Cl)c2ccc(Cl)cc21	14.6
CCOP1(=O)OC(CO)=Cc2ccc(OC)cc21 (centres undefined)	79.4
CCOP1(=O)OC(c2ccccc2)=C(Cl)c2ccc(OC)cc21 (centres undefined)	89.6
CCOP1(=O)OC(c2ccccc2)=C(Br)c2ccc(OC)cc21 (centres undefined)	34.4
CCOP1(=O)OC(c2ccc(CC)cc2)=C(C#Cc2ccccc2)c2ccc(Cl)cc21 (centres undefined)	8.5
O=P1(O)OC(c2ccccc2)=Cc2ccccc21	96.3
CCOP1(=O)OC(c2ccccc2)=C(I)c2ccc(OC)cc21 (centres undefined)	54.5
CCOP1(=O)OC(c2ccc(CC)cc2)=C(CC(=O)c2ccccc2)c2ccc(Cl)cc21 (centres undefined)	5.1
COc1ccc2c(c1)P(=O)(O)OC(c1ccccc1)=C2Br	57.4
COc1ccc2c(c1)P(=O)(O)OC(c1ccccc1)=C2	102
CCOP1(=O)OC(C2CC2)=C(Cl)c2ccc(OC)cc21 (centres undefined)	> 150
O=P1(O)OC(c2ccccc2)=Cc2ccc(Cl)cc21	38.7
O=P1(O)OC(c2ccccc2)=C(Br)c2ccccc21	14.1
CCOP1(=O)OC(c2ccccc2)=C(Br)c2ccccc21 (centres undefined)	18.9
CCOP1(=O)OC(c2ccc(CC)cc2)=C(Cl)c2ccc(Cl)cc21 (centres undefined)	8.9

SMILES	IC50 [µM]
CCOP1(=O)OC(c2ccccc2)=Cc2ccccc21 (centres undefined)	63.6
CCOP1(=O)OC(c2ccccc2)=C(Br)c2ccc(Cl)cc21 (centres undefined)	51.2
CCOP1(=O)OC(c2ccc(CC)cc2)=C(I)c2ccc(Cl)cc21 (centres undefined)	4.8
CCOP1(=O)OC(c2ccc(OC)cc2)=C(Br)c2ccc(Cl)cc21 (centres undefined)	47.9
O=P1(O)OC(c2ccccc2)=C(Cl)c2ccccc21	1.9
CCCCC1=Cc2ccc(Cl)cc2P(=O)(OCC)O1 (centres undefined)	43.1
CCOP1(=O)OC(c2ccccc2)=C(I)c2ccccc21 (centres undefined)	30.3
CCOP1(=O)OC(c2ccccc2)=C(I)c2ccc(Cl)cc21 (centres undefined)	47.9
CCOP1(=O)OC(c2ccccc2)=C(Cl)c2ccc(Cl)cc21 (centres undefined)	34.8
CCOP1(=O)OC(c2ccccc2)=Cc2ccc(OC)cc21 (centres undefined)	77.4
CCOP1(=O)OC(c2ccc(CC)cc2)=C(Br)c2ccc(Cl)cc21 (centres undefined)	6.4
CCOP1(=O)OC(c2ccc(OC)cc2)=C(I)c2ccc(Cl)cc21 (centres undefined)	26.2
CCCCC1=Cc2ccccc2P(=O)(O)O1	62.6
CCOP1(=O)OC(c2ccccc2)=C(Cl)c2ccccc21 (centres undefined)	12.7
CCOP1(=O)OC(c2ccc(CC)cc2)=Cc2ccc(Cl)cc21 (centres undefined)	40.3
CCOP1(=O)OC(C2CC2)=C(Cl)c2ccc(Cl)cc21 (centres undefined)	> 100
CCOP1(=O)OC(c2ccccc2)=Cc2ccc(Cl)cc21 (centres undefined)	56.9

Species on record: Sus scrofa
Test: Reversible inhibition of pig pancreatic cholesterol esterase assessed as p-nitrophenylbutyrate hydrolysis after 1 min

SMILES	Activity
CCOP1(=O)OC(c2ccccc2)=C(C#Cc2ccccc2)c2ccccc21 (centres undefined)	Active
CCOP1(=O)OC(c2ccc(CC)cc2)=C(I)c2ccc(Cl)cc21 (centres undefined)	Active
O=P1(O)OC(c2ccccc2)=C(Cl)c2ccccc21	Active
